According to PubChem BioAssay AID540320 (Southern Research Specialized Biocontainment Screening …, 2011):
The source made the active and inactive calls.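 How the source made its calls: active means progeny virus titer drops over tenfold versus the untreated infected control, meaning log virus titer change below -1; inactive means the rest.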

Tested on: HEp-2 cells, RSV plaque reduction, virus titer
Assay: RSV replication inhibitors by plaque titer, orthogonal assay for RSV antiviral project, plaque reduction, HEp-2 cells, set 3 (AID 540320)
Conditions: at 10 µM; hits give low values
Summary of the method: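 Assay system: HEp-2 cells infected with RSV Long strain; Reagent: RSV Long, MOI 0.1; Compound: single dose, 0.5% DMSO; Incubation: 48 h compound exposure at 37 °C after infection; Signal: plaque assay on fresh HEp-2, PFA fixation, neutral red staining; Measure: progeny virus titer in 48 h culture supernatant; Control set: Ribavirin 35 µM.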

COCCCNC(=O)c1ccc(Cn2c(=O)c3ccccc3n(Cc3ccc4nonc4c3)c2=O)cc1
log virus titer change: -2.05

COCCCNC(=O)c1ccc(Cn2c(=O)c3ccccc3n(Cc3ccc(C)c(C(F)(F)F)c3)c2=O)cc1
log virus titer change: -2.37

COCCCNC(=O)c1ccc(Cn2c(=O)c3ccccc3n(Cc3ccc(Cl)cc3)c2=O)cc1
log virus titer change: -3.12

COCCCNC(=O)c1ccc(Cn2c(=O)c3ccc(Br)cc3n(Cc3ccc(C)cc3)c2=O)cc1
log virus titer change: -0.31 (inactive)

Cc1ccc(Cn2c(=O)n(Cc3ccc(C(=O)Nc4cc(C)nc5ccccc45)cc3)c(=O)c3ccccc32)cc1
log virus titer change: -0.61 (inactive)

COCCCNC(=O)c1ccc(Cn2c(=O)c3ccccc3n(Cc3ccc(OC)cc3)c2=O)cc1
log virus titer change: -2.72

Cc1ccc(Cn2c(=O)n(Cc3ccc(C(=O)Nc4ccncc4)cc3)c(=O)c3ccccc32)cc1
log virus titer change: -3.25

COCCCNC(=O)c1ccc(Cn2c(=O)c3ccccc3n(Cc3ccc(C(F)(F)F)cc3)c2=O)cc1
log virus titer change: -2.66

Cc1ccc(Cn2c(=O)n(Cc3ccc(C(=O)Nc4nccs4)cc3)c(=O)c3ccccc32)cc1
log virus titer change: -0.01 (inactive)

COCCCNC(=O)c1ccc(Cn2c(=O)c3ccccc3n(Cc3ccc(Br)cc3)c2=O)cc1
log virus titer change: -4.51

COCCCNC(=O)c1ccc(Cn2c(=O)c3ccccc3n(Cc3ccc([N+](=O)[O-])cc3)c2=O)cc1
log virus titer change: -4.94

Cc1cc(NC(=O)[C@@H]2CCCN2S(=O)(=O)c2cccc3cccnc23)n(C(C)(C)C)n1
log virus titer change: -0.71 (inactive)

Cc1ccc(F)cc1NC(=O)[C@@H]1CCCN1S(=O)(=O)c1cccc2cccnc12
log virus titer change: -0.33 (inactive)

Cc1ccc(Cn2c(=O)n(Cc3ccc(C(=O)NC(C)(C)C)cc3)c(=O)c3ccccc32)cc1
log virus titer change: -5.38

Cc1cccc(NC(=O)[C@@H]2CCCN2S(=O)(=O)c2cccc3cccnc23)c1C
log virus titer change: -0.39 (inactive)
